Assay results as given in ChEMBL document CHEMBL3091299, “Adamantyl derivative as a potent inhibitor of Plasmodium FK506 binding protein 35” (ACS Med Chem Lett, 2013).
Activity calls are given as the source filed them. The rule behind the calls is not given here.

What was measured:
Plasmodium falciparum [1] = assay: Antimicrobial activity against mid-ring stage Plasmodium falciparum 3D7 infected in erythrocytes assessed as reduction in parasitemia at 500 nM after 8 hrs by Giemsa-staining based microscopy relative to control; format: functional, organism-based
How it was run: (§1)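 Highly synchronized ring-infected erythrocytes (3D7) followed over one full 48 h intraerythrocytic cycle with inhibitor, chloroquine, artemisinin, or no treatment. Parasitaemia (%) and morphology were scored from Giemsa-stained smears every 8 h, with untreated parasites as reference.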

Plasmodium falciparum [2] = assay: Antimicrobial activity against Plasmodium falciparum 3D7 infected in erythrocytes assessed as schizont-stage maturation at 500 nM after 4 to 24 hrs by Giemsa-staining based microscopy relative to control; format: functional, organism-based
Plasmodium falciparum [3] = assay: Antimicrobial activity against Plasmodium falciparum 3D7 infected in erythrocytes assessed as ring-stage maturation at 500 nM after 4 to 24 hrs by Giemsa-staining based microscopy relative to control; format: functional, organism-based
[4] = Inhibition of Plasmodium falciparum recombinant FKBP35 using Succ-Ala-Leu-Pro-Phe-pNA as substrate after 30 mins by UV-Vis spectrophotometry in presence of alpha-chymotrypsin
Plasmodium falciparum [5] = assay: Antimicrobial activity against mid-ring stage Plasmodium falciparum 3D7 infected in erythrocytes assessed as change in parasite morphology at 500 nM after 8 hrs by Giemsa-staining based microscopy relative to control; format: functional, organism-based; how it was run: as §1
Plasmodium falciparum [6] = assay: Antimicrobial activity against mid-ring stage Plasmodium falciparum 3D7 infected in erythrocytes assessed as death and disintegration of parasite at 500 nM after 16 to 24 hrs by Giemsa-staining based microscopy relative to control; format: functional, organism-based; how it was run: as §1
Plasmodium falciparum [7] = assay: Antimicrobial activity against mid-ring stage Plasmodium falciparum 3D7 infected in erythrocytes assessed as reduction in trophozoite stage development at 500 nM after 16 to 24 hrs by Giemsa-staining based microscopy relative to control; format: functional, organism-based; how it was run: as §1
Plasmodium falciparum [8] = assay: Antimicrobial activity against Plasmodium falciparum 3D7 infected in erythrocytes assessed as disintegration of trophozoite-stage maturation at 500 nM after 16 hrs by Giemsa-staining based microscopy relative to control; format: functional, organism-based
Plasmodium falciparum [9] = assay: Antimicrobial activity against Plasmodium falciparum 3D7 infected in erythrocytes assessed as impairment of trophozoite-stage maturation at 500 nM after 8 hrs by Giemsa-staining based microscopy relative to control; format: functional, organism-based
Homo sapiens = species: Homo sapiens; assay: Inhibition of human recombinant calcineurin phosphatase activity using RII phosphopeptide as substrate incubated 10 to 30 mins prior to substrate addition by spectrophotometry
[10] = Inhibition of Plasmodium vivax recombinant FKBP35 using Succ-Ala-Leu-Pro-Phe-pNA as substrate after 30 mins by UV-Vis spectrophotometry in presence of alpha-chymotrypsin

SMILES | Activity (Plasmodium falciparum [1]) | Activity (Plasmodium falciparum [2]) | Activity (Plasmodium falciparum [3]) | IC50 [4] [nM] | Activity (Plasmodium falciparum [5]) | Activity (Plasmodium falciparum [6]) | Activity (Plasmodium falciparum [7]) | inhibition (Homo sapiens) | further results
C[C@@H]1CC[C@H]2[C@@H](C)C(=O)O[C@@H]3O[C@@]4(C)CC[C@@H]1[C@]32OO4 | Active | – | – | – | – | – | – | – | –
O=C(NNC(=O)C12CC3CC(CC(C3)C1)C2)c1cccc2ccccc12 | – | inactive | inactive | 49.3 | – | – | – | – | –
CCN(CC)CCCC(C)Nc1ccnc2cc(Cl)ccc12 (stereo not drawn) | inactive | – | – | – | inactive | Active | Active | – | –
O=C(NNC(=O)C12CC3CC(CC(C3)C1)C2)c1ccncc1 | inactive | inactive | inactive | 83 | inactive | Active | Active | inactive | Activity (Plasmodium falciparum [8]): Active; Activity (Plasmodium falciparum [9]): Active; IC50 [10]: 75 nM
O=C(NNC(=O)C12CC3CC(CC(C3)C1)C2)c1ccccc1 | – | inactive | inactive | 94.8 | – | – | – | – | –
C=CC[C@@H]1/C=C(\C)C[C@H](C)C[C@H](OC)[C@H]2O[C@@](O)(C(=O)C(=O)N3CCCC[C@H]3C(=O)O[C@H](/C(C)=C/[C@@H]3CC[C@@H](O)[C@H](OC)C3)[C@H](C)[C@@H](O)CC1=O)[C@H](C)C[C@@H]2OC | – | – | – | – | – | – | – | Active | –
